Results of several laboratories.
Each line is one published result; the experiments were not run side by side.
Target: Serine/threonine-protein kinase Chk2 (CHEK2, Homo sapiens, UniProt O96017)

Compound | observed | method | tested at | remaining binding [%]
COc1ncc2cc3ccccc3nc2c1C#N | cell-free assay | competition with immobilised ligand | 5 µM | 100
N[C@@H]1CCN(c2nccc(-c3cnn4ncccc34)n2)C1 | binding |  | 1 µM | 100
CNC(=O)Nc1ccc2c(c1)CC[C@@]21OC(=O)N(CC(=O)N(Cc2ccc(F)cc2)[C@@H](C)C(F)(F)F)C1=O | cell-free assay | competition with immobilised ligand | 1 µM | 100
c1cncc(-c2cccc(Nc3nccc(NC4CCCCC4)n3)c2)c1 | binding | competition with immobilised ligand | 10 µM | 97
CCCOc1ccc([C@@H]2[C@@H](C(=O)O)[C@H](c3ccc4c(c3)OCO4)CN2CC(=O)Nc2c(CC)cccc2CC)cc1 | cell-free assay | competition with immobilised ligand | 1 µM | 98
O=C(c1ccc(Nc2nccc(-c3cc4ccccc4s3)n2)cc1)N1CCC(N2CCCC2)CC1 | binding | competition with immobilised ligand | 1 µM | 100
O=C(NCC1CCOCC1)c1n[nH]cc1NC(=O)c1c(F)cccc1F | binding | competition with immobilised ligand | 1 µM | 97
Cn1nc(C(=O)NCc2ccc(C(=O)O)cc2)cc1-c1ccc2[nH]ccc2c1 | cell-free assay | competition with immobilised ligand | 0.1 µM | 100
O=C(c1ccc(Nc2ncc(Cl)c(-c3ccc(Cl)s3)n2)cc1)N1CCC(N2CCCC2)CC1 | binding | competition with immobilised ligand | 1 µM | 87
CN(c1nccc(-c2cnn3ncccc23)n1)C1CC1 | binding |  | 1 µM | 100
C[C@@]1(Cc2ccc(C#N)cc2)C(=O)N(c2cc(Cl)cc(Cl)c2)c2ncc(C(=O)NC3(c4nc(C5CCC5)no4)CC3)n21 | cell-free assay | competition with immobilised ligand | 1 µM | 100
CN(C)c1nccc(-c2cnc3ncccn23)n1 | binding |  | 1 µM | 79
CC(C)(O)c1cncc(-c2nc3ccc(F)cc3n2C2CC2)c1 | cell-free assay | competition with immobilised ligand | 1 µM | 100
Cc1cnn2ncc(-c3ccnc(N(C)C)n3)c2c1 | binding |  | 1 µM | 84
Cc1cnc(Nc2ccc(C(=O)N3CCC(N4CCCC4)CC3)cc2)nc1-c1cc2ccccc2s1 | binding | competition with immobilised ligand | 1 µM | 100
c1cnn2ncc(-c3ccnc(N4CCC45COC5)n3)c2c1 | binding |  | 1 µM | 77
COc1cnc(Nc2cccc(S(N)(=O)=O)c2)nc1N1CCN(c2ccccc2)C(=O)C1 | binding | competition with immobilised ligand | 1 µM | 86
F[C@@H]1CCN(c2nccc(-c3cnn4ncccc34)n2)C1 | binding |  | 1 µM | 100
Cc1cc(-n2nc(Cc3cc(F)cc(C(F)(F)F)c3)nc2C)ccc1C(N)=O | cell-free assay | competition with immobilised ligand | 1 µM | 100
C=CC(=O)N1CCC(C(=O)NCC(=O)N2CCN(c3nc(-c4cnc(N)nc4C(F)F)nc(N4CCOCC4)n3)CC2)CC1 | binding | competition with immobilised ligand | 1 µM | 88
CNC(=O)[C@@H]1CC[C@@H](n2c(-c3ccc4cnccc4c3)nc3ccc(C(=O)NCc4cccc(C(N)=O)c4)cc32)C1 | binding | competition with immobilised ligand | 1 µM | 100
C[C@H]1CCN(c2nccc(-c3cnn4ncccc34)n2)C1 | binding |  | 1 µM | 94
CCC(=N\O)/C(C)=C/c1ccc(F)cc1 | cell-free assay | competition with immobilised ligand | 1 µM | 85
FC(F)(F)Oc1cccc(-c2cnc3ccc(-c4ccncc4)nn23)c1 | cell-free assay | competition with immobilised ligand | 5 µM | 74
